Reference: ChEMBL document CHEMBL3351261, “Induction of intrinsic apoptosis pathway in colon cancer HCT-116 cells by novel 2-substituted-5,6,7,8-tetrahydronaphthalene derivatives” (Eur J Med Chem, 2014)
≈ marks a conversion by molar mass, not a printed value. Calls of active or inactive are those of the source. The calls are words filed in the database; no cut-off is given here.

Assays:
MCF7 = assay: Cytotoxicity against human MCF7 cells after 48 hrs by MTT method; type: functional, cell-based; settings: MCF7, 48 h
[1] = Cytotoxicity against human HCT116 cells after 48 hrs by MTT method; type: functional, cell-based; settings: HCT-116, 48 h
HepG2 = assay: Cytotoxicity against human HepG2 cells after 48 hrs by MTT method; type: functional, cell-based; settings: HepG2, 48 h
HeLa = assay: Cytotoxicity against human HeLa cells after 48 hrs by MTT method; type: functional, cell-based
HCT-116 [2] = assay: Induction of DNA fragmentation in human HCT116 cells at IC50 after 30 mins relative to control; type: functional
Method in brief: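 HCT-116 cells, treated or untreated, were resuspended in TE buffer (10 mM Tris, 1 mM EDTA, pH 8.0) and lysed 30 min in 5 mM Tris, 20 mM EDTA, 0.5% Triton X-100, pH 8.0. Fragmented DNA (supernatant) was separated from intact chromatin (pellet) by centrifugation and quantified with diphenylamine reagent. % fragmentation = supernatant DNA / pellet DNA; three measurements, mean ± SD.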

HCT-116 [3] = assay: Induction of apoptosis in human HCT116 cells assessed as increase in total caspase level relative to control; type: functional, cell-based
Method in brief: (§1)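 HCT-116 cells, treated or untreated, were lysed (pH 7.4) and cleared at 14,000× g, 15 min, 4 °C. Kit-based read-outs: total caspases via Red-VAD-FMK fluorescence (Ex 540/Em 570 nm); caspase-3 colorimetric at 405 nm; caspase-9 via LEHD-pNA cleavage, pNA at 405 nm. Results are fold over untreated cells.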

HCT-116 [4] = assay: Induction of apoptosis in human HCT116 cells at IC50 by acridine orange/ethidium bromide staining-based fluorescence microscopy; type: functional
Method in brief: (§2)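 Treated and untreated HCT-116 cells were stained with acridine orange/ethidium bromide (each 100 µg/ml mix in PBS) and examined under fluorescence microscopy, blinded. Cells with yellow condensed or fragmented nuclei were counted as apoptotic; bright orange chromatin in round nuclei was counted as necrotic. Each is reported as % of the dead-cell population.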

HCT-116 [5] = assay: Induction of apoptosis in human HCT116 cells assessed as increase in caspase-9 level relative to control; type: functional, cell-based; method in brief: as §1
HCT-116 [6] = assay: Induction of apoptosis in human HCT116 cells assessed as cytochrome C accumulation by immunoblotting analysis; type: functional, cell-based
Method in brief: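 HCT-116 cells were lysed in ice-cold buffer (pH 7.4) with NP40, Triton X-100 and protease/phosphatase inhibitors, then cleared at 14,000× g for 15 min at 4 °C; protein was measured by BCA. Soluble protein (20 µg) was dot-blotted on nitrocellulose and probed for cytochrome c, detected with HRP anti-goat antibody and OPD. Dot colour intensity is given as mean % of three replicates.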

HCT-116 [7] = assay: Induction of apoptosis in human HCT116 cells assessed as reduction of mitochondrial membrane potential after 2 hrs by JC-1 staining-based fluorescence assay; type: functional, cell-based
Method in brief: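 HCT-116 cells in 96-well plates were preloaded with 10 µg/ml JC-1 in HBSS for 30 min at 37 °C, then incubated with or without compound for 2 h at 37 °C. The 590/527 nm emission ratio was read at zero time and at 2 h and expressed as % of the zero-time reading. CCCP served as positive control; mean of three readings ± SD.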

HCT-116 [8] = assay: Induction of apoptosis in human HCT116 cells assessed as increase in caspase-3 level relative to control; type: functional, cell-based; method in brief: as §1
HCT-116 [9] = assay: Induction of necrosis in human HCT116 cells at IC50 by acridine orange/ethidium bromide staining-based fluorescence microscopy; type: functional; method in brief: as §2

Row | SMILES | IC50 (MCF7) | IC50 [1] | IC50 (HepG2) | IC50 (HeLa) | Activity (HCT-116 [2]) | Activity (HCT-116 [3]) | Activity (HCT-116 [4]) | Activity (HCT-116 [5]) | Activity (HCT-116 [6]) | Activity (HCT-116 [7]) | Activity (HCT-116 [8]) | Activity (HCT-116 [9])
1 | COc1ccc(N/C=C\C(=O)c2ccc3c(c2)CCCC3)cc1 | 43.1 µg/mL (≈ 140 µM) | 31.8 µg/mL (≈ 103 µM) | 31.8 µg/mL (≈ 103 µM) | 46.1 µg/mL (≈ 150 µM) |  |  |  |  |  |  |  | 
2 | CC(=O)O[C@H]1C(=O)[C@@]2(C)[C@H]([C@H](OC(=O)c3ccccc3)[C@]3(O)C[C@H](OC(=O)[C@H](O)[C@@H](NC(=O)c4ccccc4)c4ccccc4)C(C)=C1C3(C)C)[C@]1(OC(C)=O)CO[C@@H]1C[C@@H]2O [PACLITAXEL] | 0.61 µg/mL (≈ 0.714 µM) | 0.38 µg/mL (≈ 0.445 µM) | 0.59 µg/mL (≈ 0.691 µM) | 0.47 µg/mL (≈ 0.55 µM) | 44% |  |  |  |  |  |  | 
3 | c1cc(-c2ccc3c(c2)CCCC3)n2ncnc2n1 | 48.2 µg/mL (≈ 193 µM) | 2.1 µg/mL (≈ 8.39 µM) | 15.9 µg/mL (≈ 63.5 µM) | 21.8 µg/mL (≈ 87.1 µM) | Active | Active | 77% | inactive | Active | Active | Active | 0%
4 | O=C(/C=C\Nc1ccc([N+](=O)[O-])cc1)c1ccc2c(c1)CCCC2 | 28.5 µg/mL (≈ 88.4 µM) | 6.8 µg/mL (≈ 21.1 µM) | 27.4 µg/mL (≈ 85 µM) | 48.4 µg/mL (≈ 150 µM) | Active | Active | 77% |  | Active |  |  | 0%
5 | O=C(c1ccc2c(c1)CCCC2)c1coc2c1cc(O)c1ccccc12 | 48.7 µg/mL (≈ 142 µM) | 36.2 µg/mL (≈ 106 µM) | 31.7 µg/mL (≈ 92.6 µM) | 40.5 µg/mL (≈ 118 µM) |  |  |  |  |  |  |  | 
6 | O=C(/C=C\Nc1ccc(Cl)cc1)c1ccc2c(c1)CCCC2 | 28.7 µg/mL (≈ 92 µM) | 7.9 µg/mL (≈ 25.3 µM) | 30.3 µg/mL (≈ 97.2 µM) | 19.9 µg/mL (≈ 63.8 µM) | Active |  | 77% |  |  | inactive |  | 0%
7 | c1ccc(-c2cc3nccc(-c4ccc5c(c4)CCCC5)n3n2)cc1 | 19.9 µg/mL (≈ 61.2 µM) | 26.7 µg/mL (≈ 82 µM) | 37.6 µg/mL (≈ 116 µM) | 36.2 µg/mL (≈ 111 µM) |  |  |  |  |  |  |  | 
8 | CN(C)/C=C/C(=O)c1ccc2c(c1)CCCC2 | 29.3 µg/mL (≈ 128 µM) | 18.9 µg/mL (≈ 82.4 µM) | 22.3 µg/mL (≈ 97.2 µM) | 33.4 µg/mL (≈ 146 µM) |  |  |  |  |  |  |  | 
9 | O=C(c1ccc2c(c1)CCCC2)c1coc2ccc(O)cc12 | 40.3 µg/mL (≈ 138 µM) | 9.5 µg/mL (≈ 32.5 µM) | 39.2 µg/mL (≈ 134 µM) | 41.6 µg/mL (≈ 142 µM) | Active |  | 77% |  |  | inactive |  | 0%
10 | O=c1[nH]c(=S)[nH]c2nccc(-c3ccc4c(c3)CCCC4)c12 | 18.2 µg/mL (≈ 58.8 µM) | 0.49 µg/mL (≈ 1.58 µM) | 27 µg/mL (≈ 87.3 µM) | 25.3 µg/mL (≈ 81.8 µM) | Active | Active | 77% | Active | Active | Active | Active | 0%
11 | O=C(/C=C/N1CCCCC1)c1ccc2c(c1)CCCC2 | 41.1 µg/mL (≈ 153 µM) | 35.4 µg/mL (≈ 131 µM) | 39.1 µg/mL (≈ 145 µM) | 35.6 µg/mL (≈ 132 µM) |  |  |  |  |  |  |  | 
12 | O=c1[nH]c(=O)c2c(-c3ccc4c(c3)CCCC4)ccnc2[nH]1 | 24.4 µg/mL (≈ 83.2 µM) | 18.6 µg/mL (≈ 63.4 µM) | 39.9 µg/mL (≈ 136 µM) | 29.1 µg/mL (≈ 99.2 µM) |  |  |  |  |  |  |  | 
13 | O=C(/C=C\Nc1ccccc1)c1ccc2c(c1)CCCC2 | 32.2 µg/mL (≈ 116 µM) | 41.6 µg/mL (≈ 150 µM) | 19.9 µg/mL (≈ 71.7 µM) | 30.6 µg/mL (≈ 110 µM) |  |  |  |  |  |  |  | 
14 | O=C(Nc1ccc(-c2ccc3c(c2)CCCC3)oc1=O)c1ccccc1 | 27.5 µg/mL (≈ 79.6 µM) | 47.7 µg/mL (≈ 138 µM) | 29.3 µg/mL (≈ 84.8 µM) | 38.3 µg/mL (≈ 111 µM) |  | Active |  |  | Active |  |  | 
15 | Cc1ccc(N/C=C\C(=O)c2ccc3c(c2)CCCC3)cc1 | 43.6 µg/mL (≈ 150 µM) | 42.1 µg/mL (≈ 144 µM) | 42.7 µg/mL (≈ 147 µM) | 28.7 µg/mL (≈ 98.5 µM) |  |  |  |  |  |  |  | 
16 | CC(=O)Nc1ccc(-c2ccc3c(c2)CCCC3)oc1=O | 20.9 µg/mL (≈ 73.8 µM) | 8.4 µg/mL (≈ 29.6 µM) | 45.3 µg/mL (≈ 160 µM) | 30.4 µg/mL (≈ 107 µM) | Active |  | 77% | Active |  |  | inactive | 0%
17 | O=C(/C=C/N1CCOCC1)c1ccc2c(c1)CCCC2 | 38.6 µg/mL (≈ 142 µM) | 7.2 µg/mL (≈ 26.5 µM) | 18.2 µg/mL (≈ 67.1 µM) | 41.2 µg/mL (≈ 152 µM) | Active |  | 77% |  |  | inactive |  | 0%
